Data published in ChEMBL document CHEMBL2034945, “Bioactive quassinoids from the seeds of Brucea javanica” (J Nat Prod, 2012).

How the values were obtained:
Assay type in all cases: functional, cell-based
HCT-8 = experiment: Cytotoxicity against human HCT8 cells by MTT assay
Outline: (§1)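 Colorimetric MTT assay on human cancer lines: HCT-8 colon, HepG2 hepatoma, BGC-823 gastric, A549 lung epithelial and SKOV3 ovarian. Paclitaxel was the positive control. IC50 was reported.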

HepG2 = experiment: Cytotoxicity against human HepG2 cells by MTT assay; outline: as §1
SK-OV-3 = experiment: Cytotoxicity against human SKOV3 cells by MTT assay; outline: as §1
A549 = experiment: Cytotoxicity against human A549 cells by MTT assay; outline: as §1
BGC-823 = experiment: Cytotoxicity against human BGC823 cells by MTT assay; outline: as §1
[1] = Antiinflammatory activity in rat polymorphonuclear leukocytes assessed as inhibition of LPS-stimulated nitric oxide production after 20 mins by Griess method
Outline: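 Rat polymorphonuclear leukocytes were stimulated with LPS, and nitric oxide in the culture supernatant was measured by Griess reaction. Supernatant or sodium nitrite standard was mixed 1:1 with Griess reagent (0.1% N-(1-naphthyl)ethylenediamine dihydrochloride plus 1% sulfanilamide in 5% phosphoric acid, combined within 1 h of preparation). After 20 min at room temperature, absorbance was read at 540 nm. Dexamethasone was the positive control. IC50 was reported.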

IC50 [1] [µM]	Compound	IC50 (HCT-8) [µM]	IC50 (HepG2) [µM]	IC50 (SK-OV-3) [µM]	IC50 (A549) [µM]	IC50 (BGC-823) [µM]
	COC(=O)[C@@H](C)[C@@H]1C[C@H]2OC(=O)[C@H](OC(=O)C=C(C)C)[C@H]3[C@]4(C(=O)OC)OC[C@]23[C@H]([C@@H](O)[C@@H]4O)[C@@]1(C)CC(=O)O	> 10	> 10	> 10	> 10	> 10
	COC(=O)C[C@]1(C)[C@H]2[C@@H](O)[C@H](O)[C@@]3(C(=O)OC)OC[C@@]24[C@@H](C[C@H]1C(C)=O)OC(=O)[C@H](OC(=O)C=C(C)C)[C@@H]34 [BRUCEANIC ACID E METHYL ESTER]	> 10	> 10	> 10	> 10	> 10
	COC(=O)[C@@]12OC[C@]34[C@H]([C@@H](O)[C@@H]1O)[C@@](C)(CC(=O)O)[C@H](C(C)=O)C[C@H]3OC(=O)[C@H](OC(=O)C=C(C)C)[C@@H]24 [BRUCEANIC ACID E]	> 10	> 10	> 10	> 10	> 10
	CC(=O)[C@@H]1C[C@H]2OC(=O)[C@H](OC(=O)C=C(C)C)[C@H]3[C@]4(C(=O)O)OC[C@]23[C@H]([C@@H](O)[C@@H]4O)[C@@]1(C)CC(=O)O [BRUCEANIC ACID F]	> 10	> 10	> 10	> 10	> 10
	COC(=O)[C@]12OC[C@@]34[C@H](C[C@H]5[C@H](C)C(=O)C(O[C@@H]6O[C@H](CO)[C@@H](O)[C@H](O)[C@H]6O)=C[C@]5(C)[C@H]3[C@@H](O)[C@@H]1O)OC(=O)[C@H](OC(=O)/C=C(\C)C(C)C)[C@@H]24 [BRUCEANTINOSIDE A]	> 10	> 10	> 10	> 10	> 10
1.9	COC(=O)[C@@]12OC[C@]34[C@H]([C@@H](O)[C@@H]1O)[C@@]1(C)CC(=O)C(O)=C(C)[C@@H]1C[C@H]3OC(=O)[C@H](OC(C)=O)[C@@H]24 [BRUCEINE B]	2	0.81	0.12	1.3	0.81
	CC1=CC(=O)[C@@H](O)[C@]2(C)[C@H]3[C@@H](O)[C@H](O)[C@]4(C)OC[C@@]35[C@@H](C[C@@H]12)OC(=O)[C@H](O)[C@]54O [BRUCEINE D]	2	1.2	0.76	3.9	1.2
	CC1=CC(=O)[C@@H](O)[C@]2(C)[C@H]3[C@@H](O)[C@H](O)[C@@]4(CO)OC[C@@]35[C@@H](C[C@@H]12)OC(=O)[C@H](O)[C@]54O [BRUCEINE H]	1.3	2.8	0.33	9.3	2.1
	COC(=O)[C@@]12OC[C@]34[C@H]([C@@H](O)[C@@H]1O)[C@@]1(C)C=C(O[C@@H]5O[C@H](CO)[C@@H](O)[C@H](O)[C@H]5O)C(=O)[C@@H](C)[C@@H]1C[C@H]3OC(=O)[C@H](OC(=O)C=C(C)C)[C@@H]24 [BRUCEOSIDE A]	> 10	> 10	> 10	> 10	> 10
	COC(=O)[C@@]12OC[C@@]34[C@@H](CC5=C(C)C(=O)C(O)=C[C@]5(C)[C@H]3[C@@H](O)[C@@H]1O)OC(=O)[C@H](OC(=O)C=C(C)C)[C@@H]24 [DEHYDROBRUSATOL]	> 10	3.3	2.5	7.3	4.8
0.0023	C[C@@H]1C[C@H]2[C@@H]3CCC4=CC(=O)C=C[C@]4(C)[C@@]3(F)[C@@H](O)C[C@]2(C)[C@@]1(O)C(=O)CO [DEXAMETHASONE]					
	COC(=O)[C@@]12OC[C@]34[C@H]([C@@H](O)[C@@H]1O)[C@@](C)(CC(=O)O)[C@H]([C@@H](C)C(=O)O)C[C@H]3OC(=O)[C@H](OC(=O)C=C(C)C)[C@@H]24 [JAVANIC ACID A]	> 10	> 10	> 10	> 10	> 10
	COC(=O)[C@@]12OC[C@]34[C@H]([C@@H](O)[C@@H]1O)[C@@]1(C)CC(=O)[C@H](O)[C@@H](C)[C@@H]1C[C@H]3OC(=O)[C@H](OC(=O)C=C(C)C)[C@@H]24 [JAVANICOLIDE E]	> 10	> 10	1.49	6.36	1.43
	COC(=O)[C@@]12OC[C@]34[C@H]([C@@H](O)[C@@H]1O)[C@@]1(C)C[C@H](O)C(=O)[C@@H](C)[C@@H]1C[C@H]3OC(=O)[C@H](OC(=O)C=C(C)C)[C@@H]24 [JAVANICOLIDE H]	> 10	> 10	0.23	0.95	0.52
	CC(=O)O[C@H]1C(=O)[C@@]2(C)[C@H]([C@H](OC(=O)c3ccccc3)[C@]3(O)C[C@H](OC(=O)[C@H](O)[C@@H](NC(=O)c4ccccc4)c4ccccc4)C(C)=C1C3(C)C)[C@]1(OC(C)=O)CO[C@@H]1C[C@@H]2O [PACLITAXEL]			< 0.0001		

Compound	IC50 [1] [µM]	IC50 (HCT-8) [µM]	IC50 (HepG2) [µM]	IC50 (SK-OV-3) [µM]	IC50 (A549) [µM]	IC50 (BGC-823) [µM]
CC1=C[C@H](O)[C@@H](O)[C@]2(C)[C@H]3[C@@H](O)[C@H](O)[C@@]4(C)OC[C@@]35[C@@H](C[C@@H]12)OC(=O)[C@H](O)[C@]54O [BRUCEINE E]	5	6.7	2.9	2.2	> 10	2.2
